From ChEMBL document CHEMBL1127802, “Selective inhibitors of monoamine oxidase. 2. Arylamide SAR” (J Med Chem, 1994)

How the values were obtained:
[1] = biological target: T1, MAO B (monoamine oxidase B) (Rattus norvegicus, UniProt P19643); assay: Inhibitory activity against monoamine oxidase B (MAO B) from rat brain using a radiometric procedure with [14C]- phenethylamine at 1 uM; conditions: rat brain monoamine oxidase B preparation, probe [14C]-phenethylamine
T1 sequence (P19643 whole entry): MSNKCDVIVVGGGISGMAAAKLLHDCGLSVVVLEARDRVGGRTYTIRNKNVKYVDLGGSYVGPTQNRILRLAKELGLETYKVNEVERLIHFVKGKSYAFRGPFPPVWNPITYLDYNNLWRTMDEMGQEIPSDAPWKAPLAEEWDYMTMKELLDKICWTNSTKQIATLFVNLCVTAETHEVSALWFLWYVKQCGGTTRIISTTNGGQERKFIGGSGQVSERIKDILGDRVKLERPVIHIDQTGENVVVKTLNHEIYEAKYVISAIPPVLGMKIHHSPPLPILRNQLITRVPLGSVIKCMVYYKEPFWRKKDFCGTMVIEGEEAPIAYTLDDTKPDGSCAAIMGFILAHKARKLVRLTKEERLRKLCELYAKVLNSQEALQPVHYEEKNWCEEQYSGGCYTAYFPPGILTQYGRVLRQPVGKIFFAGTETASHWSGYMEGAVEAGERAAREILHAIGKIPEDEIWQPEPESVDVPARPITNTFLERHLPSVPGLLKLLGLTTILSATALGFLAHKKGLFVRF
Summary of the method: (§1)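 Rat brain mitochondrial MAO extract was preincubated ± inhibitor for 15 min at 37 °C in 50 mM potassium phosphate, pH 7.4. […] Pargyline (2 mM) defined blanks. Acid stop, ethyl acetate/toluene extraction and scintillation counting followed. Triplicate means gave % inhibition, and IC50 was extrapolated from % inhibition vs log concentration plots.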

[2] = biological target: T2, MAO A (monoamine oxidase A) (Rattus norvegicus, UniProt P21396); assay: Inhibitory activity against monoamine oxidase A (MAO A) from rat brain using a radiometric procedure with [3H]- serotonin at 1 uM; conditions: rat brain monoamine oxidase A preparation, probe [3H]-serotonin
T2 sequence (P21396 whole entry): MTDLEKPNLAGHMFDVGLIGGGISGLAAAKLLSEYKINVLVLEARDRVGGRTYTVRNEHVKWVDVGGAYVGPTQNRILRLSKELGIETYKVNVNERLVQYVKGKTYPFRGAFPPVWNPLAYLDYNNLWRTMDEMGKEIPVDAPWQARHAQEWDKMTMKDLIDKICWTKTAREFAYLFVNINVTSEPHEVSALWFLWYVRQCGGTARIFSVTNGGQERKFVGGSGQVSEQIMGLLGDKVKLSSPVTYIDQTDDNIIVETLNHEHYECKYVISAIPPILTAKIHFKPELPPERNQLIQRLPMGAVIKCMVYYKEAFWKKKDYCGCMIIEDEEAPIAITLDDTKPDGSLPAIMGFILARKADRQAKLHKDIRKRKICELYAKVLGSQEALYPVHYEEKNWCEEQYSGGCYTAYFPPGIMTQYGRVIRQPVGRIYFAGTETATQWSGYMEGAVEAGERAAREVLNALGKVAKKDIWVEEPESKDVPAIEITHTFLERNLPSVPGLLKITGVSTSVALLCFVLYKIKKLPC
Summary of the method: (§2)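 Rat brain mitochondrial MAO extract was preincubated with or without inhibitor for 15 min at 37 °C in 50 mM potassium phosphate, pH 7.4. […] Blanks contained 2 mM pargyline. Reactions were stopped with HCl, products extracted into ethyl acetate/toluene and counted by scintillation. Triplicates were averaged as % inhibition, and IC50 was taken from % inhibition vs log concentration.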

[3] = biological target: T2, MAO A (monoamine oxidase A); assay: (§3) Inhibitory activity against monoamine oxidase A (MAO A) from rat brain using a radiometric procedure with [3H]5-HT at 1 uM; conditions: rat brain monoamine oxidase A preparation, probe [3H]5-HT; summary of the method: as §2
[4] = biological target: T1, MAO B (monoamine oxidase B); assay: (§4) Inhibitory activity against monoamine oxidase B (MAO B) from rat brain using a radiometric procedure with [14C]phenylethylamine at 1 uM; conditions: rat brain monoamine oxidase B preparation, probe [14C]phenylethylamine; summary of the method: as §1
[5] = biological target: T2, MAO A (monoamine oxidase A); assay: Inhibitory activity against monoamine oxidase A (MAO A) from rat brain using a radiometric procedure with [3H]5-HT at 10 uM; conditions: rat brain monoamine oxidase A preparation, probe [3H]5-HT; summary of the method: as §2
[6] = biological target: T2, MAO A (monoamine oxidase A); assay: Inhibitory activity against monoamine oxidase A (MAO A) from rat brain using a radiometric procedure with [3H]- serotonin at 10 uM; conditions: rat brain monoamine oxidase A preparation, probe [3H]-serotonin; summary of the method: as §2
[7] = biological target: T3, Amine oxidase [flavin-containing] A (Rattus norvegicus, UniProt P21396); assay: Inhibitory activity against monoamine oxidase A (MAO A) from rat brain using a radiometric procedure with [3H]5-HT; summary of the method: as §2
T3 sequence (P21396 whole entry): T2 sequence (P21396 whole entry)

[8] = biological target: T1, MAO B (monoamine oxidase B); assay: Inhibitory activity against monoamine oxidase B (MAO B) from rat brain using a radiometric procedure with [14C]phenylethylamine at 10 uM; conditions: rat brain monoamine oxidase B preparation, probe [14C]phenylethylamine; summary of the method: as §1
[9] = biological target: T1, MAO B (monoamine oxidase B); assay: Inhibitory activity against monoamine oxidase B (MAO B) from rat brain using a radiometric procedure with [14C]- phenethylamine at 0.1 uM; conditions: rat brain monoamine oxidase B preparation, probe [14C]-phenethylamine; summary of the method: as §1
[10] = biological target: T2, MAO A (monoamine oxidase A); assay: Inhibitory activity against monoamine oxidase A (MAO A) from rat brain using a radiometric procedure with [3H]- serotonin at 0.1 uM; conditions: rat brain monoamine oxidase A preparation, probe [3H]-serotonin; summary of the method: as §2
[11] = biological target: T3, Amine oxidase [flavin-containing] A; assay: as §3; summary of the method: as §2
[12] = biological target: T4, Amine oxidase [flavin-containing] B (Rattus norvegicus, UniProt P19643); assay: as §4; summary of the method: as §1
T4 sequence (P19643 whole entry): T1 sequence (P19643 whole entry)

[13] = biological target: T4, Amine oxidase [flavin-containing] B; assay: Inhibitory activity against monoamine oxidase B (MAO B) from rat brain using a radiometric procedure with [14C]- phenethylamine at<10 uM; summary of the method: as §1
[14] = biological target: T1, MAO B (monoamine oxidase B); assay: Inhibitory activity against monoamine oxidase B (MAO B) from rat brain using a radiometric procedure with [14C]phenylethylamine at 0.3 uM; conditions: rat brain monoamine oxidase B preparation, probe [14C]phenylethylamine; summary of the method: as §1

`CC(=O)Nc1ccc2c3c([nH]c2c1)CCC(C)(C=O)C3` (stereo not given) showed an inhibition at 1 µM [1] of 11% and an inhibition at 1 µM [2] of 0%.

With `CC(=O)NCCc1ccc2c(c1)c1ccccc1n2C` the inhibition [3] was 50% and the inhibition at 1 µM [4] was 0%.

`Nc1ccc2[nH]c(=O)c3ccccc3c2c1` gave an inhibition [5] of 0%.

`CC(=O)N(C)c1ccc2c(c1)-c1ccccc1S2(=O)=O` gave an inhibition [3] of 0%.

`NC(=O)Nc1ccc2c(c1)[nH]c1ccccc12` showed an inhibition [3] of 74% and an inhibition at 1 µM [4] of 26%.

In the case of `CNc1ccc2c(c1)-c1ccccc1S2(=O)=O`, the inhibition [3] is reported as 34%.

`CC(=O)Nc1cccc(Nc2ccccc2)c1` gave an inhibition at 10 µM [6] of 44%.

For `CCCC(=O)Nc1ccc2c(c1)[nH]c1ccccc12`, the inhibition [3] was 36%.

`CC(=O)Nc1ccc2c(c1)S(=O)(=O)c1ccccc1C2` gave an inhibition [3] of 17% and an inhibition at 1 µM [4] of 49%.

`CC(=O)Nc1ccc2c(c1)S(=O)(=O)c1ccccc1C2=O` showed an IC50 [7] of 60 nM and an inhibition at 1 µM [4] of -1%.

Work on `CC(=O)Nc1ccc2c(c1)COCO2` yielded an inhibition [5] of 42% and an inhibition at 10 uM [8] of 22%.

In the case of `CC(=O)Nc1cccc2c1C(=O)c1ccccc1C2=O`, the inhibition at 1 µM [2] is reported as 12%.

`O=CN(C=O)c1ccc2c(c1)S(=O)(=O)c1ccccc1C2=O` gave an inhibition [5] of 18% and an inhibition at 10 uM [8] of 3%.

With `CC(=O)Nc1ccc2oc(=O)c3ccccc3c2c1` the inhibition at 0.1 µM [9] was 23% and the inhibition at 0.1 uM [10] was 10%.

Compound `CCCc1ccc2c(c1)S(=O)(=O)c1cc(NC(C)=O)ccc1C2=O` has an inhibition at 10 uM [8] of -7% and an IC50 [7] of 20 nM.

With `CC(=O)Nc1ccc2c3c([nH]c2c1)CCCC3` the inhibition [3] was 35% and the inhibition at 1 µM [4] was 0%.

`CC(=O)NC(C)c1ccc2c(c1)[nH]c1ccccc12` (stereo not given) was tested, and the inhibition [3] was 7% and the inhibition at 1 µM [4] was 20%.

`CC(=O)Nc1ccc2c(c1)S(=O)(=O)c1ccc(C)cc1C2=O` gave an IC50 [7] of 700 nM.

`CC(=O)Nc1ccc2c(c1)S(=O)(=O)c1cc(NC(C)=O)ccc1N2C` gave an inhibition [11] of 2% and an inhibition [12] of 7%.

Work on `CC(=O)Nc1ccc2c(c1)[nH]c1ccc(Br)cc12` yielded an inhibition [3] of 61%.

`CC(=O)Nc1ccc2c(c1)C(O)c1ccccc1-2` (stereo not given) was tested, and the IC50 [7] was 300 nM.

With `CC(=O)Nc1cc2ccccc2oc1=O` the inhibition [13] was 53% and the inhibition at 1 µM [2] was 5%.

With `CC(=O)NCc1ccc2c(c1)c1ccccc1n2C` the inhibition [3] was 16% and the inhibition at 1 µM [4] was 30%.

`CC(=O)Nc1ccc2c(c1)c(O)nc1ccccc12` gave an inhibition [3] of 55% and an inhibition at 1 µM [4] of 0%.

`CC(=O)Nc1ccc(Oc2ccc(CS(C)(=O)=O)cc2)cc1` was tested, and the inhibition [3] was 31% and the inhibition at 1 µM [4] was 25%.

Work on `CC(=O)Nc1ccc2c3ccccc3n(CCCN3CCN(C)CC3)c2c1` yielded an inhibition [5] of 80%.

For `CC(=O)Nc1ccc2c(c1)oc1ccccc12`, the IC50 [7] was 300 nM.

`CCc1ccc2c(c1)C(=O)c1ccc(NC(C)=O)cc1S2(=O)=O` was tested, and the IC50 [7] was 10 nM and the inhibition at 0.3 µM [14] was 15%.
